As a reminder, the AC50 is the concentration giving half of the maximal activity seen.

Where “and” joins values, the source holds several entries; their conditions need not be identical. Identical values can stand only once.

The subject of this assay is Candida albicans CaCi-2 growth, Alamar Blue fluorescence, 48 h. Put plainly: C. albicans growth inhibitors tested alone, no partner drug – CaCi-2 strain, Alamar Blue, dry powder, set 4, dose response (AID 624006). In outline:
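Material: fluconazole-resistant C. albicans CaCi-2; Input: inoculum A600 0.00015; Medium: RPMI 1640 with MOPS buffer, uridine and glucose; Control set: amphotericin 10 µM positive control; Incubation: 48 h static compound exposure at 37 °C, then 2 h Alamar Blue; Signal: Alamar Blue fluorescence.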
Consider `CC1/C=C/C=C\C=C\C=C\C=C\C=C\C=C\C(O[C@H]2OC(C)C(O)C(N)C2O)CC2OC(O)(CC(O)CC(O)C(O)CCC(O)CC(O)CC(=O)OC(C)C(C)C1O)CC(O)C2C(=O)O` (some centres not stated), for which the AC50 is 64.5 nM. `CCOC(=O)N1C(=O)C2(CCCCC2)N(c2ccc(F)cc2)C1=S`: the AC50 is 39.9 nM. Turning to `CCOC(=O)N1C(=O)C2(CCCCC2)N(c2ccc(C)cc2)C1=S`, the AC50 is 223 nM and 253 nM.

Consider `CCOC(=O)N1C(=O)C2(CCCCC2)N(c2ccc(Cl)cc2)C1=S`, for which the AC50 was 65.7 nM.

For `CCOC(=O)N1C(=O)C2(CCCCC2)N(c2cccc(C)c2)C1=S`, the concentration at half-maximal activity (AC50) is 194 nM. The value for `CCOC(=O)N1C(=O)C2(CCCCC2)N(c2ccc(C#N)cc2)C1=S` was 88.9 nM; that for `CCOC(=O)N1C(=O)C2(CCCCC2)N(c2ccccc2)C1=S` was 202 nM.

(Values after PubChem BioAssay AID624006 (Broad Institute, 2012).)
